We go through seven molecules from publication PMC7986984 (Brain, behavior, and immunity, 2020).

Where two headings read alike, the source gives them in different places.

In one data set the test system is IL-1β. Put plainly: IL-1β production. It is filed as cell-based, human. The conditions noted are these: LPS +, ELISA, metabolites 250 ng/mL. Put shortly: (§1)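 Caco-2 grown 18 days on 8 μm transwells to TEER 500 ohm×cm2, set over THP-1 differentiated with PMA (15 nM, 48 h). Pretreatment 24 h with fermented supernatant (50 μL/1 mL) or metabolites (250 ng/mL), with or without AHR antagonist TMF. Challenge with LPS 1 μg/ml, IFN-γ and ATP in both compartments. Read-outs: TEER before and after; kynurenine by chemical assay, % control; IL-1β by ELISA, fold over untreated. n = 4 wells; t-test.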
In general terms: In an ELISA, binding on a coated surface is turned into a signal by an enzyme label.

Data set [1] is classed as in vivo, mice. The conditions noted are these: male, mouse, brain, po; for AUC: over 24 h; for Cmax: n = 6 +/- SEM.
A further data set deals with Caco-2 / THP-1 coculture. Put plainly: Transepithelial electrical resistance. It is filed as cell-based, human. The conditions noted are these: LPS +, TMF + (AHR antagonist); metabolites 250 ng/mL. In outline:
as §1

Another data set deals with Kynurenine. Put plainly: Kynurenine production. The following applies: LPS +, metabolites 250 ng/mL. Format: cell-based, human. Put shortly: as §1
Data set [2] is classed as in vivo, mice. The conditions noted are these: male, mouse, plasma, po; for AUC: over 24 h.
The target in data set [3] is T1, aryl hydrocarbon receptor (AHR) (Homo sapiens, UniProt P35869).
T1 sequence (P35869 11-848): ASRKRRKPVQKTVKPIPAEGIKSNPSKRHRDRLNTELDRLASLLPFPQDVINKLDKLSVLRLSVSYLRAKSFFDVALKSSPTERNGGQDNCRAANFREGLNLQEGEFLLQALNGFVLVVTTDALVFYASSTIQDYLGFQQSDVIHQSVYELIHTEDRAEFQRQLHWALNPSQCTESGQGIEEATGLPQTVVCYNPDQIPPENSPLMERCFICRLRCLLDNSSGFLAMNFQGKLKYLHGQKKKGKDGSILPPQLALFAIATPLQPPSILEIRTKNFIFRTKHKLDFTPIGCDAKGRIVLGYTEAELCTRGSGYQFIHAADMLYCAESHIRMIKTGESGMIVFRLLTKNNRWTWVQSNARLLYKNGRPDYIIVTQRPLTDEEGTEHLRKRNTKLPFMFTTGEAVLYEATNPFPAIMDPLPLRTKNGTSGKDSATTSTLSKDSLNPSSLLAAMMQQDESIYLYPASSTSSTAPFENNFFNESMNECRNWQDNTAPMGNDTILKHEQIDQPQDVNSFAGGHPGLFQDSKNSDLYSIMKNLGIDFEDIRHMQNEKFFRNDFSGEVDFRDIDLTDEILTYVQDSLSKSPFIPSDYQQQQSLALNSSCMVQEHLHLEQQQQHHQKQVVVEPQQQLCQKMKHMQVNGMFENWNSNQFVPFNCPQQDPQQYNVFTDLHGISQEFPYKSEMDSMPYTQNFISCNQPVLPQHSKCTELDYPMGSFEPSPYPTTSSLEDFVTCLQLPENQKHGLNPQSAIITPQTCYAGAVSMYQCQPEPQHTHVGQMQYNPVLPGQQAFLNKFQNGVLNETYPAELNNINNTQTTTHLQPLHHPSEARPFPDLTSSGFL
Format: cell-based. The following applies: for dependence of the beneficial / anti-inflammatory activity on AHR signaling: LPS-challenged coculture with AHR antagonist TMF; for anti-inflammatory effects (TEER, cytotoxicity, kynurenine, Il-1β gene expression), correlated to Cyp1a1 mRNA expression: LPS-treated coculture, two concentrations (Table S8). In outline: as §1

The next data set concerns THP-1 cells. Put plainly: qPCR gene expression in THP-1 cells of the LPS-challenged coculture. Format: cell-based, human. The conditions noted are these: TMF-treated vs. untreated. For orientation: Real-time PCR tracks product formation cycle by cycle.
Where [4] appears, read: TMF −, fold change from untreated controls.

With `COc1cc(-c2oc3cc(O)cc(O)c3c(=O)c2O)ccc1O` [3′-MeQUER, Isorhamnetin], the figures for the “IL-1β(Fold Change)” value in the data set with IL-1β (TMF +) and with IL-1β (setting [4]) were 9.4 ± 0.3τ ^* Fold Change and 6.5 ± 0.4τ Fold Change, respectively. Moreover, the AUC (commonly concentration integrated over time) in data set [1] (Chronic BDPP) is 26.9 ng·h/mL; in data set [1] (Chronic Synbiotic), 103 ng·h/mL; in data set [2] (Chronic BDPP), 15.6 ng·h/mL; in data set [2] (Chronic Synbiotic), 72.4 ng·h/mL. Further, the Cmax – broadly, the highest concentration seen after dosing – in data set [1] (Chronic BDPP) stood at 12.2 ± 6.9 ng/mL; in data set [1] (Chronic Synbiotic) it was 28.4 ± 6.3 ng/mL. In addition, the Tmax – broadly, the time at which the peak concentration occurs – in data set [1] (Chronic BDPP) worked out at 18 min; in data set [1] (Chronic Synbiotic) it was 60 min; in data set [2] (Chronic BDPP) it was 15 min; in data set [2] (Chronic Synbiotic), 30 min. Moreover, the “TEER (% Control)” value in the data set with Caco-2 / THP-1 coculture is given as 73.4 ± 1.2 % Control. The “Kynurenine (% Change)” value with Kynurenine (TMF +) was 129.9 ± 13.8 % Change; with Kynurenine (TMF −) it was 102.3 ± 9.6τ % Change.

As to `O=C(O)Cc1ccc(O)cc1` [4-HPAA, 4-Hydroxyphenylacetic acid], the “dependence of the beneficial / anti-inflammatory activity on AHR signaling” value in data set [3] is “abrogated by TMF”. In addition, in data set [3], the “anti-inflammatory effects (TEER, cytotoxicity, kynurenine, Il-1β gene expression), correlated to Cyp1a1 mRNA expression” value (from here on “anti-inflammatory effects”) was “dose-dependent anti-inflammatory effects”. Besides, the “IL-1β(Fold Change)” value is 9.8 ± 0.4τ ^** Fold Change in the data set with IL-1β (TMF +) and 5.2 ± 0.6τ Fold Change in the data set with IL-1β (setting [4]). Besides, the “Tlr4 expression in TMF-treated cultures” value in the data set with THP-1 cells is “suppressed”. Further, the AUC in data set [1] (Chronic BDPP) worked out at 1350 ng·h/mL; in data set [1] (Chronic Synbiotic), 1650 ng·h/mL; in data set [2] (Chronic BDPP) it was 3760 ng·h/mL; in data set [2] (Chronic Synbiotic) it was 4460 ng·h/mL. For the same molecule, the results for the Cmax in data set [1] (Chronic BDPP) and in data set [1] (Chronic Synbiotic) were 66.8 ± 4.7 ng/mL and 108 ± 6.5 ng/mL, respectively. The Tmax in data set [1] (Chronic BDPP) worked out at 60 min; in data set [1] (Chronic Synbiotic), 60 min; in data set [2] (Chronic BDPP), 30 min; in data set [2] (Chronic Synbiotic) it was 18 min. Also, in the data set with Caco-2 / THP-1 coculture, the “TEER (% Control)” value is recorded as 70.2 ± 2.0 % Control. Further, in the data set on Kynurenine (TMF +), the “Kynurenine (% Change)” value was 120.7 ± 7.9 % Change.

Take `O=C(O)CCc1ccc(O)cc1` [4-HPPA, 3-(4-Hydroxyphenyl)propionic acid]: the “dependence of the beneficial / anti-inflammatory activity on AHR signaling” value in data set [3] was “abrogated by TMF”. Further, the “anti-inflammatory effects” value in data set [3] is given as “dose-dependent anti-inflammatory effects”. The figures for the “IL-1β(Fold Change)” value in the data set on IL-1β (TMF +) and with IL-1β (setting [4]) were 9.1 ± 0.0τ ^** Fold Change and 6.4 ± 0.3τ Fold Change, respectively. In addition, in the data set on THP-1 cells, the “Tlr4 expression in TMF-treated cultures” value is “suppressed”. The “TEER (% Control)” value in the data set on Caco-2 / THP-1 coculture is listed as 72.3 ± 2.0 % Control. In addition, the results for the “Kynurenine (% Change)” value with Kynurenine (TMF +) and with Kynurenine (TMF −) were 134.3 ± 3.2 % Change and 102.0 ± 2.2τ % Change, respectively. Moreover, the area under the curve (AUC) in data set [2] (Chronic BDPP) stood at 406 ng·h/mL; in data set [2] (Chronic Synbiotic) it was 2170 ng·h/mL. Also, the results for the Tmax in data set [2] (Chronic BDPP) and in data set [2] (Chronic Synbiotic) were 30 min and 18 min, respectively.

Consider `COc1cc(O)c2c(=O)c(O)c(-c3ccc(O)c(O)c3)oc2c1` [7′-MeQUER, Rhamnetin], for which the “IL-1β(Fold Change)” value is on record as 8.1 ± 0.4τ Fold Change with IL-1β (TMF +) and 7.9 ± 0.4τ Fold Change in the data set on IL-1β (setting [4]). Also, the AUC was 1.14 ng·h/mL in data set [1] (Chronic Synbiotic) and 0.4 ng·h/mL in data set [2] (Chronic Synbiotic). The Cmax in data set [1] (Chronic Synbiotic) is 0.1 ± 0.09 ng/mL. The time to peak (Tmax) in data set [1] (Chronic Synbiotic) and in data set [2] (Chronic Synbiotic) was 30 min in each case. Moreover, the “TEER (% Control)” value with Caco-2 / THP-1 coculture is listed as 74.5 ± 2.0 % Control. For the same molecule, the “Kynurenine (% Change)” value in the data set on Kynurenine (TMF +) stood at 132.0 ± 13.3 % Change; in the data set on Kynurenine (TMF −) it was 119.5 ± 4.3 % Change.

Take `O=C(O)/C=C/c1ccc(O)c(O)c1` [CA, Caffeic acid]: the “dependence of the beneficial / anti-inflammatory activity on AHR signaling” value in data set [3] is given as “abrogated by TMF”. Moreover, in data set [3], the “anti-inflammatory effects” value is recorded as “dose-dependent anti-inflammatory effects”. Further, the results for the “IL-1β(Fold Change)” value in the data set on IL-1β (TMF +) and in the data set with IL-1β (setting [4]) were 10.3 ± 0.3τ ^** Fold Change and 4.0 ± 0.3τ Fold Change, respectively. Further, in the data set with THP-1 cells, the “Tlr4 expression in TMF-treated cultures” value was “suppressed”. Besides, the “TEER (% Control)” value in the data set with Caco-2 / THP-1 coculture is 73.2 ± 0.9 % Control. Moreover, the “Kynurenine (% Change)” value is given as 144.1 ± 6.4 % Change in the data set on Kynurenine (TMF +) and 98.6 ± 7.7τ % Change in the data set on Kynurenine (TMF −). Also, the AUC in data set [2] (Chronic BDPP) amounted to 52.8 ng·h/mL; in data set [2] (Chronic Synbiotic), 51.4 ng·h/mL. The Tmax in data set [2] (Chronic BDPP) and in data set [2] (Chronic Synbiotic) was 18 min each time.

For `O=c1c(O)c(-c2ccc(O)cc2)oc2cc(O)cc(O)c12` [KAMF, Kaempferol], the “dependence of the beneficial / anti-inflammatory activity on AHR signaling” value in data set [3] is “independent of AHR signaling”. The “anti-inflammatory effects” value in data set [3] is given as “dose-dependent anti-inflammatory effects”. Also, the “IL-1β(Fold Change)” value in the data set with IL-1β (TMF +) is reported as 10.1 ± 0.7τ Fold Change; in the data set with IL-1β (setting [4]), 8.4 ± 0.2τ Fold Change. Further, the AUC stood at 87.2 ng·h/mL in data set [1] (Chronic BDPP), 288 ng·h/mL in data set [1] (Chronic Synbiotic), 3.5 ng·h/mL in data set [2] (Chronic BDPP) and 38.2 ng·h/mL in data set [2] (Chronic Synbiotic). Further, the maximum concentration (Cmax) in data set [1] (Chronic BDPP) was 25.3 ± 9.6 ng/mL; in data set [1] (Chronic Synbiotic), 23 ± 2.6 ng/mL. Moreover, the Tmax in data set [1] (Chronic BDPP) was 18 min; in data set [1] (Chronic Synbiotic) it was 60 min; in data set [2] (Chronic BDPP) it was 18 min; in data set [2] (Chronic Synbiotic), 30 min. Further, the “TEER (% Control)” value with Caco-2 / THP-1 coculture was 75.5 ± 2.1 % Control. Further, the results for the “Kynurenine (% Change)” value with Kynurenine (TMF +) and in the data set on Kynurenine (TMF −) were 131.7 ± 3.9 % Change and 151.0 ± 3.7 % Change, respectively.

Regarding `COc1cc(C(=O)O)ccc1O` [VA, Vanillic acid], the AUC in data set [1] (Chronic BDPP) came to 169 ng·h/mL; in data set [1] (Chronic Synbiotic), 205 ng·h/mL; in data set [2] (Chronic BDPP) it was 299 ng·h/mL; in data set [2] (Chronic Synbiotic), 118 ng·h/mL. In addition, the results for the highest concentration (Cmax) in data set [1] (Chronic BDPP) and in data set [1] (Chronic Synbiotic) were 9.7 ± 1 ng/mL and 13.9 ± 1.8 ng/mL, respectively. For the same molecule, the time of peak concentration (Tmax) is 18 min in data set [1] (Chronic BDPP), 60 min in data set [1] (Chronic Synbiotic), 30 min in data set [2] (Chronic BDPP) and 18 min in data set [2] (Chronic Synbiotic).
